Source: ChEMBL document CHEMBL4251599, “Synthesis and biological evaluation of coumarin derivatives containing imidazole skeleton as potential antibacterial agents” (Eur J Med Chem, 2018)
In brackets after ≈: the same amount, converted by molar mass.

Columns and labels:
[1] = Inhibition of Escherichia coli ATCC 35150 FabI in presence of t-O-NAC and NADH up to 1 min by spectrophotometric analysis
Method in brief: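 Recombinant His-tagged FabI, expressed in E. coli BL21(DE3) and purified on Ni-NTA, was used at 20 µL of 100 µg/mL stock in 0.1 M PBS-DTT. Compounds were tested at 128-1 µM with 10 µL of 4 mM t-O-NAC, and 20 µL of 2 mM NADH started the reaction. NADH oxidation was followed at 340 nm for 1 min. IC50 came from dose-response plots.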

[2] = test system: Escherichia coli; assay: Antibacterial activity against Escherichia coli ATCC 35150 after 24 hrs by two fold serial dilution method; format: functional; conditions: ATCC 35150, 24 h
Method in brief: (§1)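 Broth two-fold serial dilution per CLSI, in nutrient broth. Inoculum from 24 h cultures at 28 ± 1 °C, adjusted in saline to 1×10^7-2×10^7 cfu/mL, then diluted to 1×10^5-2×10^5 cfu/mL. Test range 256 down to 0.50 µM and lower. Tubes held 24 h at 28 ± 1 °C. MIC read visually. Enrofloxacin and norfloxacin served as standards.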

[3] = test system: Flavobacterium columnare; assay: Antibacterial activity against Flavobacterium columnare FC-G1 after 24 hrs by two fold serial dilution method; format: functional; conditions: FC-G1, 24 h; method in brief: as §1
[4] = target: T1, Enoyl-(Acyl-carrier-protein) reductase II (Streptococcus agalactiae serotype V (strain ATCC BAA-611 / 2603 V/R), UniProt Q8E1K8); assay: Inhibition of Streptococcus agalactiae WB1445 FabK in presence of t-O-NAC and NADH up to 1 min by spectrophotometric analysis
T1 sequence (Q8E1K8 whole entry): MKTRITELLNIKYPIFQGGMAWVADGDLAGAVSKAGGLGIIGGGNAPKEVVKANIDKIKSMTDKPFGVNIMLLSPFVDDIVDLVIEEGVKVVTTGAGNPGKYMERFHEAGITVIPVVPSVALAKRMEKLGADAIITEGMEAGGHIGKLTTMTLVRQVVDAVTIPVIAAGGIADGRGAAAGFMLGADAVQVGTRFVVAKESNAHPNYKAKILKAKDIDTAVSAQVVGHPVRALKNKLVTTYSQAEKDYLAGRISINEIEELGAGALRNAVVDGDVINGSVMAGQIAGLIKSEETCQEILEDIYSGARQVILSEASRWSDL
Method in brief: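 Recombinant His-tagged FabK (20 µL of 150 µg/mL stock) was assayed in 100 µL of 0.1 M ADA-DTT, pH 6.5, against compounds at 128-1 µM, with 10 µL of 4 mM t-O-NAC. Addition of 20 µL of 2 mM NADH started the reaction. Absorbance at 340 nm was read for 1 min. IC50 was estimated from dose-response curves.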

[5] = test system: Staphylococcus aureus; assay: Antibacterial activity against Staphylococcus aureus ATCC 29213 after 24 hrs by two fold serial dilution method; format: functional; conditions: ATCC 29213, 24 h; method in brief: as §1
[6] = test system: Staphylococcus aureus; assay: Bactericidal activity against Staphylococcus aureus ATCC 29213 incubated for 24 hrs followed by re-plating on nutrient agar and measured after overnight incubation by two fold serial dilution method; format: functional; conditions: ATCC 29213, 24 h
Method in brief: (§2)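 After the MIC read, 100 µl from every tube without visible growth was spread on nutrient agar lacking compound. Plates were incubated overnight at 28 ± 1 °C. MBC was taken as the lowest concentration killing >99.9% of the initial population, seen as no growth on agar.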

[7] = test system: Streptococcus agalactiae; assay: Bactericidal activity against Streptococcus agalactiae WB1445 incubated for 24 hrs followed by re-plating on nutrient agar and measured after overnight incubation by two fold serial dilution method; format: functional; conditions: WB1445, 24 h; method in brief: as §2
[8] = test system: Streptococcus agalactiae; assay: Antibacterial activity against Streptococcus agalactiae WB1445 after 24 hrs by two fold serial dilution method; format: functional; conditions: WB1445, 24 h; method in brief: as §1
[9] = test system: Flavobacterium columnare; assay: Bactericidal activity against Flavobacterium columnare FC-G1 incubated for 24 hrs followed by re-plating on nutrient agar and measured after overnight incubation by two fold serial dilution method; format: functional; conditions: FC-G1, 24 h; method in brief: as §2
[10] = test system: Escherichia coli; assay: Bactericidal activity against Escherichia coli ATCC 35150 incubated for 24 hrs followed by re-plating on nutrient agar and measured after overnight incubation by two fold serial dilution method; format: functional; conditions: ATCC 35150, 24 h; method in brief: as §2

IC50 [1] [µM] | MIC [2] [µM] | MIC [3] [µM] | IC50 [4] [µM] | MIC [5] [µM] | MIC [8] [µM] | SMILES | MBC [6] [µM] | MBC [7] [µM] | MBC [9] [µM] | MBC [10] [µM]
117 | > 256 | 4 (≈ 1.42 µg/mL) | 1.75 | 8 (≈ 2.84 µg/mL) | 4 (≈ 1.42 µg/mL) | Cc1cn(CCCCCCCCOc2ccc3ccc(=O)oc3c2)cn1 | 64 (≈ 22.7 µg/mL) | 16 (≈ 5.67 µg/mL) | 8 (≈ 2.84 µg/mL) | > 256
108 | > 256 | 8 (≈ 3.06 µg/mL) | 4.21 | 64 (≈ 24.5 µg/mL) | 8 (≈ 3.06 µg/mL) | Cc1nccn1CCCCCCCCCCOc1ccc2ccc(=O)oc2c1 | 128 (≈ 49 µg/mL) | 16 (≈ 6.12 µg/mL) | 16 (≈ 6.12 µg/mL) | > 256
1.2 | 8 (≈ 2.61 µg/mL) | 16 (≈ 5.22 µg/mL) | 3.44 | 64 (≈ 20.9 µg/mL) | 128 (≈ 41.8 µg/mL) | Cc1nccn1CCCCCCOc1ccc2ccc(=O)oc2c1 | 256 (≈ 83.6 µg/mL) | 256 (≈ 83.6 µg/mL) | 32 (≈ 10.4 µg/mL) | 64 (≈ 20.9 µg/mL)
> 256 | > 256 | 16 (≈ 5.9 µg/mL) | 5.03 | 64 (≈ 23.6 µg/mL) | 8 (≈ 2.95 µg/mL) | O=c1ccc2ccc(OCCCCCCCCCCn3ccnc3)cc2o1 | 128 (≈ 47.2 µg/mL) | 16 (≈ 5.9 µg/mL) | 16 (≈ 5.9 µg/mL) | > 256
115 | > 256 | 16 (≈ 6.12 µg/mL) | 4.37 | 32 (≈ 12.2 µg/mL) | 8 (≈ 3.06 µg/mL) | Cc1cn(CCCCCCCCCCOc2ccc3ccc(=O)oc3c2)cn1 | 128 (≈ 49 µg/mL) | 16 (≈ 6.12 µg/mL) | 16 (≈ 6.12 µg/mL) | > 256
112 | > 256 | 2 (≈ 0.709 µg/mL) | 1.13 | 16 (≈ 5.67 µg/mL) | 4 (≈ 1.42 µg/mL) | Cc1nccn1CCCCCCCCOc1ccc2ccc(=O)oc2c1 | 128 (≈ 45.4 µg/mL) | 16 (≈ 5.67 µg/mL) | 8 (≈ 2.84 µg/mL) | > 256
4.46 | 64 (≈ 19.1 µg/mL) | > 256 | > 256 | 256 (≈ 76.4 µg/mL) | > 256 | Cc1nccn1CCCCOc1ccc2ccc(=O)oc2c1 | 256 (≈ 76.4 µg/mL) | > 256 | > 256 | 256 (≈ 76.4 µg/mL)
1.35 | 16 (≈ 5.22 µg/mL) | 32 (≈ 10.4 µg/mL) | 3.59 | 32 (≈ 10.4 µg/mL) | 128 (≈ 41.8 µg/mL) | Cc1cn(CCCCCCOc2ccc3ccc(=O)oc3c2)cn1 | 128 (≈ 41.8 µg/mL) | 256 (≈ 83.6 µg/mL) | 128 (≈ 41.8 µg/mL) | 64 (≈ 20.9 µg/mL)
